Activity calls are given as the source filed them. The rule behind the calls is not given here.

Assay [1] has as its target T1, Interferon alpha/beta receptor 1 (Homo sapiens) (UniProt P17181).
T1 sequence (whole entry): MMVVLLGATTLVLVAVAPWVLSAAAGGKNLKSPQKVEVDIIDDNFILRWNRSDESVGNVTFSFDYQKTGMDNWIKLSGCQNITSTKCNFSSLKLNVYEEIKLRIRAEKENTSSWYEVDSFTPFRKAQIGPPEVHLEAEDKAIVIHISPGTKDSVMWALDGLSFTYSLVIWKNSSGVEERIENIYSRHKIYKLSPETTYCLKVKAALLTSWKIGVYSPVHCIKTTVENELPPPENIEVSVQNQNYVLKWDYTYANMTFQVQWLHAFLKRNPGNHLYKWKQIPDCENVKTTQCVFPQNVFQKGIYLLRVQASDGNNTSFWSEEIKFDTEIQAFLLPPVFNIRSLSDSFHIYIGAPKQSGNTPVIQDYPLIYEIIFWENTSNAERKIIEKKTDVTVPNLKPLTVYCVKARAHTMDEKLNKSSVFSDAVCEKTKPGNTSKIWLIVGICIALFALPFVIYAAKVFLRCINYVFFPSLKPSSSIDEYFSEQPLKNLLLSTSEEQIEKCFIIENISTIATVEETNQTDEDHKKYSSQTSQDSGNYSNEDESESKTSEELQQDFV
Description: Activity at IFNAR in human Daudi cells assessed as induction of stat1 tyrosine phosphorylation at 100 umol after 5 to 30 mins. The class given is cell-based.

Assay [2] deals with T1, Interferon alpha/beta receptor 1 (Homo sapiens). Put plainly: Antagonist activity at IFNAR in human Daudi cells assessed as reduction of IFN-inducible Stat1:Stat3-pIRE complex formation at 100 umol by electrophoretic mobility shift assay. It counts as functional, cell-based.
Assay [3] has the same target. Description: Antagonist activity at IFNAR in human Daudi cells assessed as reduction of IFN-inducible Stat1:Stat1-pIRE complex formation at 100 umol by electrophoretic mobility shift assay. It counts as functional, cell-based.
Assay [4] has the same target. Description: Antagonist activity at IFNAR in human Daudi cells assessed as inhibition of IFN-inducible Stat1 tyrosine phosphorylation by SDS-PAGE. It counts as functional, cell-based. In short, it runs like this: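 Daudi cells were left untreated or exposed to IFN alfacon-1 (100 pg) for 15 min, with or without compound (dose–response 20–100 µM). Lysates were run on SDS-PAGE, transferred to nitrocellulose and immunoblotted for phospho-Stat1. Membranes were stripped and reprobed for total Stat1, or β-actin served as the loading control.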

As for `CCOc1cc(OCCCN)nc(NCCCOC(C)C)n1`, in assay [1], the result was inactive.

With `CN(C)CCSc1nccc(-c2ccco2)n1`, the outcome in assay [1] was inactive. Turning to `CC(C)OCCCNc1nc(OCCN)cc(OCCN(C)C)n1`, the outcome in assay [1] was inactive.

On to `CCOc1cc(OCCCCN)nc(NCCCOC(C)C)n1`, for which the result in assay [1] was inactive. On to `CC(C)OCCCNc1cc(OCCN(C)C)nc(OCCCN)n1`, for which the result in assay [1] was inactive. Regarding `CC(C)OCCCNc1nc(OCCCCN)cc(OCCN(C)C)n1`, the result in assay [1] was inactive.

In the case of `CCOc1cc(OCCN(C)C)nc(OCCN(C)C)n1`, in assay [1], the result was inactive. Consider `CC(C)Oc1cc(OCCN(C)C)nc(OCCN(C)C)n1`, for which the result in assay [1] was inactive. Consider `COCCNc1cc(OCCN(C)C)nc(OCCCNC(=N)N)n1`, for which the outcome in assay [1] was inactive. `COCCNc1cc(OCCN(C)C)nc(Oc2ccc(CCN)cc2)n1`: the outcome in assay [1] was inactive. Regarding `COCCNc1nc(OCCCCN)cc(OCCN(C)C)n1`, the outcome in assay [1] was inactive. The same measure, in the same setting: the result for `COCCNc1cc(OC(C)C)nc(OC(C)C)n1` reads “inactive”; that for `CCOc1cc(OCCN(C)C)nc(NCCCOC(C)C)n1`, “inactive”. For the compound `CN(C)CCSc1ccc(-c2cc(-c3ccco3)nc(SCCN(C)C)n2)cc1`, the outcome in assay [2] and in assay [3] was Active. Further, the result in assay [1] was inactive. Moreover, in assay [4], the Activity result was “Dose-dependent effect”.

In the case of `COCCNc1nc(OCCCCNC(=N)N)cc(OCCN(C)C)n1`, in assay [1], the outcome was inactive. Still for that read-out and setting: the result for `COCCNc1cc(OCCN(C)C)nc(OCCCN)n1` reads “inactive”. With `CC(C)OCCCNc1nc(OCCCN)cc(OC(C)C)n1`, the outcome in assay [1] was inactive.

`CC(C)OCCCNc1cc(OCCN(C)C)nc(OCCCNC(=N)N)n1`: the result in assay [1] was inactive.

As to `CCOc1cc(N(C)C)nc(NCCCOC(C)C)n1`, in assay [1], the result was inactive. Take `CN(C)CCSc1ccc(-c2cc(-c3cccs3)nc(SCCN(C)C)n2)cc1`: the outcome in assay [2] and in assay [3] was Active. Moreover, the outcome in assay [1] was inactive. Also, in assay [4], the Activity entry was “Dose-dependent effect”. As for `COCCNc1cc(OCCN(C)C)nc(OCCNC(=N)N)n1`, in assay [1], the result was inactive.

For the compound `CC(C)OCCCNc1nc(OCCN(C)C)cc(OC(C)C)n1`, the result in assay [1] was inactive.

`CC(C)OCCCNc1cc(OCCN(C)C)nc(Oc2ccc(CCN)cc2)n1`: in assay [1], the result was inactive. Same read-out and setting: the result for `COCCNc1cc(OCCN(C)C)nc(OCCN)n1` reads “inactive”.

Consider `CC(C)OCCCNc1nc(OCCCCNC(=N)N)cc(OCCN(C)C)n1`, for which, in assay [1], the result was inactive. Consider `CN(C)CCSc1nccc(-c2cccs2)n1`, for which, in assay [1], the result was inactive.

These data come from ChEMBL document CHEMBL1149913, “De novo design of nonpeptidic compounds targeting the interactions between interferon-alpha and its cognate cell surface receptor” (J Med Chem, 2008).
